For experiment [1], the target named is T1, Adrenergic receptor alpha-1 (Rattus norvegicus, UniProt P15823+P23944+P43140).
T1 sequence (P15823 whole entry): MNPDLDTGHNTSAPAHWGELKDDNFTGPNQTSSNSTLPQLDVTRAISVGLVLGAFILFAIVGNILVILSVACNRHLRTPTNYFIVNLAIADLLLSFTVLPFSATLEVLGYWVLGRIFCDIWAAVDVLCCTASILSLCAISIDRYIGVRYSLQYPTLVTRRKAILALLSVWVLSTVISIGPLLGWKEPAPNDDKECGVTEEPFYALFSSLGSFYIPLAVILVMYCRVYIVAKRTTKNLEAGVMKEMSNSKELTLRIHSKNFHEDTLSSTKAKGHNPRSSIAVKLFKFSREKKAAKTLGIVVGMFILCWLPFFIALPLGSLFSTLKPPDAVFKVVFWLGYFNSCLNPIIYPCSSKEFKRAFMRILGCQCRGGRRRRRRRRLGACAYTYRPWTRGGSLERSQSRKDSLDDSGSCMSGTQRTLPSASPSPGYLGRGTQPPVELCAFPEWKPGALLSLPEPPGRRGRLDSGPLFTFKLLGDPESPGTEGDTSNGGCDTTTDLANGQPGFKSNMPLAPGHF
T1 sequence (P23944 whole entry): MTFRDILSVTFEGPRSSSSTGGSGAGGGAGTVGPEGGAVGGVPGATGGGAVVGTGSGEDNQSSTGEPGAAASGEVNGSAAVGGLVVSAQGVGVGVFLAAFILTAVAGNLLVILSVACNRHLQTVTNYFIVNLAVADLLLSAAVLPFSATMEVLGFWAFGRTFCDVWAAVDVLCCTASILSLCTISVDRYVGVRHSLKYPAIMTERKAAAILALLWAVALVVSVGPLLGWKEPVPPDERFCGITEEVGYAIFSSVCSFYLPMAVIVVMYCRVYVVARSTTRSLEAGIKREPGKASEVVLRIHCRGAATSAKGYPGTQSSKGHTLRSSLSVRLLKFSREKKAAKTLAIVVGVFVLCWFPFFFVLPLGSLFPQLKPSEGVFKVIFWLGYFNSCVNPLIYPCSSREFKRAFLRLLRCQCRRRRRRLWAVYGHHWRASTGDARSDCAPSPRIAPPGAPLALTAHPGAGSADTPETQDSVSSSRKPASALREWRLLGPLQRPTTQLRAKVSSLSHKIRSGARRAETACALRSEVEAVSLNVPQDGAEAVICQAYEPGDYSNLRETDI
T1 sequence (P43140 whole entry): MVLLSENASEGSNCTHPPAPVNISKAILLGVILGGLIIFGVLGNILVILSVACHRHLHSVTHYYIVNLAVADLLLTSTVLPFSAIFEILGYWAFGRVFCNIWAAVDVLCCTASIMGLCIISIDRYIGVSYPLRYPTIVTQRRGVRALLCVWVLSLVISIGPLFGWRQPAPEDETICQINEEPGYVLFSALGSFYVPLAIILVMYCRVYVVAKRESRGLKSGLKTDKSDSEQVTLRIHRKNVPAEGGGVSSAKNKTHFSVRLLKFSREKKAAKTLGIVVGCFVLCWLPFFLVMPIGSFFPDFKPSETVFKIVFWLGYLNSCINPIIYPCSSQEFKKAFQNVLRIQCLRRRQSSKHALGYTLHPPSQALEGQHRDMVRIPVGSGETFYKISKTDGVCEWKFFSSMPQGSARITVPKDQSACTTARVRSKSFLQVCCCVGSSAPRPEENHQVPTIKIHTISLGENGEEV
Briefly: Binding of [3H]prazosin to alpha-1 adrenergic receptor of rat cerebral cortical membranes. The class given is cell membranes, Membrane. The method, boiled down:
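Affinity at alpha-1 adrenergic receptors measured as inhibition of specific [3H]prazosin binding to rat cerebral cortical membranes.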

In experiment [2] the target is T2, Adrenergic receptor alpha-2 (Rattus norvegicus, UniProt P22086+P19328+P22909).
T2 sequence (P22086 whole entry): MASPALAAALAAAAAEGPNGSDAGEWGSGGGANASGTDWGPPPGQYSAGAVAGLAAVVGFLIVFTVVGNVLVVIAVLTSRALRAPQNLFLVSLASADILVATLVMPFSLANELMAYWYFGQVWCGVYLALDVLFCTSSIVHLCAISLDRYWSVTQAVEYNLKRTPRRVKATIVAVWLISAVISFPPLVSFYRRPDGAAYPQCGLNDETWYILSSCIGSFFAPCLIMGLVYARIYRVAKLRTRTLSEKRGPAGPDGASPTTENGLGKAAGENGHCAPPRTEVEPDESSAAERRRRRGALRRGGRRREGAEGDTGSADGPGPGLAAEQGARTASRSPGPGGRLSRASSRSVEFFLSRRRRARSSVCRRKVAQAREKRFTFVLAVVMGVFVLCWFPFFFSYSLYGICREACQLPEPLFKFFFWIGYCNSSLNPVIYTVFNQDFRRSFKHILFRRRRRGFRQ
T2 sequence (P19328 whole entry): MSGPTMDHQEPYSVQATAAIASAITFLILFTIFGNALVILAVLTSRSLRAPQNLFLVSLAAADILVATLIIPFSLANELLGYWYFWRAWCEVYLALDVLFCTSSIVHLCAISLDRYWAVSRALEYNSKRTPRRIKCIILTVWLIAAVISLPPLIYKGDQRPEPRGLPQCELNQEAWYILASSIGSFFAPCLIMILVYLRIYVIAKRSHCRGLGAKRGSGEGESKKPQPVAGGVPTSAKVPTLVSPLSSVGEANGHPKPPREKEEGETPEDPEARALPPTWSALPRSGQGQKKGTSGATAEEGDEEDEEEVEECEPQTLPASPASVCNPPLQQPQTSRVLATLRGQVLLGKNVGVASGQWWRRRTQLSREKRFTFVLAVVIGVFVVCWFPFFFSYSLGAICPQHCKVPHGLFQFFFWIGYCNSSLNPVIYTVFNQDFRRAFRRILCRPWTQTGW
T2 sequence (P22909 whole entry): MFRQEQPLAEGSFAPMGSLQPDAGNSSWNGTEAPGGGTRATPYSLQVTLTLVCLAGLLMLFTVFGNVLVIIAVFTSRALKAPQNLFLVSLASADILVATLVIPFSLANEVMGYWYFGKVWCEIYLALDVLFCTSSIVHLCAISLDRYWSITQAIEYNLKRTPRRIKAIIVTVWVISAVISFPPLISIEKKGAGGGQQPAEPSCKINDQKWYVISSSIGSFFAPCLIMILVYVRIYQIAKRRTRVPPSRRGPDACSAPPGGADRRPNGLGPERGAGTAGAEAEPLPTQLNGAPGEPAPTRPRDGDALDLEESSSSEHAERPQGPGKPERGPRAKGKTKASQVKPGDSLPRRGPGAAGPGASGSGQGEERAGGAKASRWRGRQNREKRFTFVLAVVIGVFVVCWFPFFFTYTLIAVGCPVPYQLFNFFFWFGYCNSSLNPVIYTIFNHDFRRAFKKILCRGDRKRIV
As to the kind of experiment: Binding of [3H]clonidine to alpha-2-adrenergic receptor of rat cerebral cortical membranes. Format: cell membranes, Membrane.

Experiment [3] concerns the target Adrenergic receptor alpha-1 (Rattus norvegicus) (UniProt P15823+P23944+P43140). Briefly: Binding of [3H]prazosin to alpha-1 adrenergic receptor of rat cerebral cortical membranes at 100 uM. The class given is cell membranes. The note with it: Membrane.
In experiment [4] the target is Beta-1 adrenergic receptor (Rattus norvegicus, UniProt P18090). Briefly: Binding of [3H]dihydroalprenolol to beta-1 adrenergic receptor of rat cerebral cortical membranes. The class given is cell membranes, Membrane. In a few lines:
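Competition assay measuring displacement of specific [3H]dihydroalprenolol binding from rat cerebral cortical membranes to give beta-1 adrenergic receptor affinity.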

18 compounds from ChEMBL document CHEMBL1132920, “Syntheses of (R)- and (S)-2- and 6-fluoronorepinephrine and (R)- and (S)-2- and 6-fluoroepinephrine: effect of stereochemistry on fluorine-induced adrenergic selectivities” (J Med Chem, 2000) can be followed below.

SMILES strings stand for the structures.

Chain of Beta-1 adrenergic receptor (P18090 whole entry): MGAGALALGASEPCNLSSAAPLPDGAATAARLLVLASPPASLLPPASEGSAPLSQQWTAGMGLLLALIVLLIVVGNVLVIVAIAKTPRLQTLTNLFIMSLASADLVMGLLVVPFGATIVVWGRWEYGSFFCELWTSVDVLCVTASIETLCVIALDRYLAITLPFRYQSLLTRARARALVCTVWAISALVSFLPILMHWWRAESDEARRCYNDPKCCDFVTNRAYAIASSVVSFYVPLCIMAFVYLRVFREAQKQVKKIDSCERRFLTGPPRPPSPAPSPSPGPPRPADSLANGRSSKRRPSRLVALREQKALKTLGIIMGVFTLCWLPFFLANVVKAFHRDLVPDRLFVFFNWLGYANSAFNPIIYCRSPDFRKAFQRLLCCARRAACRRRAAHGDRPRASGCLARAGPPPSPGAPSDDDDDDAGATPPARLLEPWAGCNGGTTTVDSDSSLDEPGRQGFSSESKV

Usually Ki stands for a measure of affinity in units of concentration, obtained from inhibition or displacement. Turning to `NCCc1ccc(O)c(O)c1` [DOPAMINE], the Ki in experiment [1] is 14 µM; in experiment [2] it was 0.058 µM.

What is called inhibition is the drop in the measured response relative to a control, in per cent. Read a high inhibition as a strong effect. For `NC[C@@H](O)c1ccc(O)c(O)c1F`, the inhibition in experiment [3] was found to be 12%. Moreover, the Ki in experiment [2] was found to be 0.32 µM.

Regarding `CNCC(O)c1ccc(O)c(O)c1F` (racemic), in experiment [2], the Ki was 0.06 µM.

Consider `CNC[C@H](O)c1cc(O)c(O)cc1F`, for which the Ki in experiment [4] was ~100 µM; in experiment [2], 0.013 µM.

In turn, `CNC[C@@H](O)c1ccc(O)c(O)c1` [L-ADRENALINE] gave a Ki in experiment [4] of 13 µM.

Take `NC[C@@H](O)c1cc(O)c(O)cc1F`: the inhibitory constant (Ki) in experiment [1] was ~ 12 uM.

In experiment [3], `NCC(O)c1ccc(O)c(O)c1` (single isomer, unassigned) registered an inhibition of 18%.

For the compound `NCCc1cc(O)c(O)cc1F`, the figures for the Ki in experiment [1], in experiment [4] and in experiment [2] were 6 µM, 41 µM and 0.04 µM, respectively.

Consider `CNC[C@@H](O)c1ccc(O)c(O)c1F`, for which the figures for the Ki in experiment [1] and in experiment [2] were ~ 40 uM and 0.053 µM, respectively.

Turning to `CNCC(O)c1cc(O)c(O)cc1F` (racemic), the Ki is ~140 µM in experiment [4] and 0.014 µM in experiment [2].

For `CNC[C@H](O)c1ccc(O)c(O)c1` (racemic) [EPINEPHRINE], the affinity in experiment [4], expressed as Ki, was 2.1 µM.

With `NC[C@H](O)c1ccc(O)c(O)c1F`, the figures for the Ki in experiment [1] and in experiment [2] were ~ 25 uM and 0.55 µM, respectively.

In the case of `CNC[C@H](O)c1ccc(O)c(O)c1F`, the Ki in experiment [2] is 0.067 µM.

As for `NCC(O)c1ccc(O)c(O)c1F` (racemic), the results for the Ki in experiment [1] and in experiment [2] were ~ 50 uM and 0.6 µM, respectively.

For `CNC[C@@H](O)c1cc(O)c(O)cc1F`, the Ki in experiment [4] is ~400 µM; in experiment [2] it was 0.078 µM.

Turning to `NCCc1ccc(O)c(O)c1F`, the Ki amounted to 16 µM in experiment [1], 19 µM in experiment [4] and 0.12 µM in experiment [2].

In experiment [1], `NC[C@H](O)c1cc(O)c(O)cc1F` returned a Ki of 3.7 µM.

In the case of `NCC(O)c1cc(O)c(O)cc1F` (racemic), the inhibition in experiment [3] is 20%.
